The record followed here is ChEMBL document CHEMBL1121845, “Synthesis and antitumor activity of cysteinyl-3,4-dihydroxyphenylalanines and related compounds” (1981).

Each structure is given as a SMILES string.

Assay [1] concerns Don. Kind of assay: Growth inhibition of Don-6 cell lines at 1.0 mM concentration. The assay is classed as functional. The following applies: Cricetulus griseus. Summed up: (§1)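 YT-nu (human neuroblastoma) or Don-6 (Chinese hamster fibroblast) cells in McCoy's 5A with 15% FCS, attached 24 h. Washed, then exposed 1 h at 37 °C to drug at 1 or 0.1 mM in Hanks' BSS. Grown 48 h more in medium, trypsinized and Coulter-counted. % growth inhibition relative to parallel drug-free controls.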

In assay [2] the test system is YT-NU. Kind of assay: Growth inhibition of YT-nu cell lines at 1.0 mM concentration. Conditions: Homo sapiens. The assay is classed as functional. Summed up: as §1
Assay [3] has as its system YT-nu neuroblastoma (Homo sapiens). Kind of assay: Compound was tested for growth inhibition of YT-nu cell lines at 0.1 mM concentration.
The subject of assay [4] is Don-6 fibroblast (Cricetulus griseus). Kind of assay: Compound was tested for growth inhibition of Don-6 cell lines at 0.1 mM concentration.
Assay [5] concerns Mus musculus. Kind of assay: Compound was tested for antitumor activity against the L1210 leukemia in mice at dose of 500(mg/kg)/day intraperitoneally per day. The assay is classed as functional. Summed up: (§2)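 L1210 leukemia: young C57BL/6 × DBA/2 F1 male mice, about 20 g, 10 per group, inoculated ip with 1 × 10^6 leukemia cells on day 0. Drug given in 0.9% NaCl ip once daily for 7 days starting day 1. Read-out is %T/C = median survival time of treated/control × 100; weight change averaged between days 1 and 5.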

In assay [6] the test system is Mus musculus. The experiment in a line: Compound was tested for antitumor activity against the L1210 leukemia in mice at dose of 1000 mg/kg/day intraperitoneally per day. The assay is classed as functional. Conditions: route intraperitoneal.
Assay [7] concerns Mus musculus. Kind of assay: Compound was tested for antitumor activity against the B-16 melanoma in mice at dose of 1000 mg/kg/day intraperitoneally per day. The assay is classed as functional. The following applies: route intraperitoneal.
Assay [8] relates to Mus musculus. Kind of assay: Compound was tested for antitumor activity against the B-16 melanoma in mice at dose of 500(mg/kg)/day intraperitoneally per day. Type of assay: functional. Summed up: (§3)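 B-16 melanoma: young C57BL/6 × DBA/2 F1 male mice, about 20 g, 10 per group, inoculated ip with 5 × 10^6 melanoma cells on day 0. Drug given in 0.9% NaCl ip once daily for 12 days starting day 1. Read-out is %T/C = median survival time of treated/control × 100; weight change averaged between days 1 and 5.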

Assay [9] deals with Mus musculus. The experiment in a line: Compound was tested for antitumor activity against the L1210 leukemia in mice at dose of 500 mg/kg intraperitoneally per day. The assay is classed as functional. Conditions: route intraperitoneal. Summed up:
as §2

Assay [10] deals with Don. Kind of assay: Compound was tested for growth inhibition of Don-6 cell lines at 0.1 mM concentration. Conditions: Cricetulus griseus. Type of assay: functional. Summed up:
as §1

Assay [11] relates to Mus musculus. Kind of assay: Compound was tested for antitumor activity against the L1210 leukemia in mice at dose of 400(mg/kg)/day intraperitoneally per day. The assay is classed as functional. Summed up: as §2
Assay [12] relates to Mus musculus. The experiment in a line: Compound was tested for antitumor activity against the L1210 leukemia in mice at dose of 800(mg/kg)/day intraperitoneally per day. Type of assay: functional. Summed up:
as §2

Assay [13] has as its system Mus musculus. The experiment in a line: Compound was tested for antitumor activity against the B-16 melanoma in mice at dose of 400(mg/kg)/day intraperitoneally per day. Type of assay: functional. Summed up: as §3
For assay [14], the system named is Mus musculus. The experiment in a line: Compound was tested for antitumor activity against the B-16 melanoma in mice at dose of 800(mg/kg)/day intraperitoneally per day. The assay is classed as functional. Summed up:
as §3

In assay [15] the test system is YT-NU. Kind of assay: Compound was tested for growth inhibition of YT-nu cell lines at 0.1 mM concentration. The following applies: Homo sapiens. The assay is classed as functional. Summed up:
as §1

Assay [16] concerns Mus musculus. The experiment in a line: Compound was tested for antitumor activity against the L1210 leukemia in mice at dose of 300(mg/kg)/day intraperitoneally per day. Type of assay: functional. Summed up: as §2
Assay [17] has as its system Mus musculus. The experiment in a line: Compound was tested for antitumor activity against the B-16 melanoma in mice at dose of 300(mg/kg)/day intraperitoneally per day. Type of assay: functional. Summed up: as §3
Assay [18] deals with Mus musculus. The experiment in a line: Compound was tested for antitumor activity against the L1210 leukemia in mice at dose of 100(mg/kg)/day intraperitoneally per day. The assay is classed as functional. Summed up:
(§4)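 Male C57BL/6 × DBA/2 F1 mice, about 20 g, 10 per group, inoculated ip with 1 × 10^6 L1210 cells on day 0. From day 1, drug in 0.9% NaCl given ip once daily for 7 days. Weight change recorded between days 1 and 5. Activity expressed as %T/C = median survival time of treated over control × 100.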

Assay [19] has as its system Mus musculus. Kind of assay: Compound was tested for antitumor activity against the B-16 melanoma in mice at dose of 100(mg/kg)/day intraperitoneally per day. Type of assay: functional. Summed up: as §3
Assay [20] concerns Mus musculus. The experiment in a line: Compound was tested for antitumor activity against the L1210 leukemia in mice at dose of 250 mg/kg intraperitoneally per day. Type of assay: functional. Conditions: route intraperitoneal. Summed up:
as §2

Assay [21] relates to Mus musculus. Kind of assay: Compound was tested for antitumor activity against the L1210 leukemia in mice at dose of 150(mg/kg)/day intraperitoneally per day. Type of assay: functional. Summed up:
as §4

As a reminder, the inhibition is how much of the control response was suppressed. Read a low inhibition as a weak effect. In general, T/C refers to the ratio of treated to control.

As to `NC(CSc1ccccc1O)C(=O)O` (centres undefined), the inhibition at 1000 µM with Don [1] was 5%; with YT-NU [2] it was 51%.
In the case of `Cc1ccc(O)c(O)c1`, the inhibition at 1000 µM worked out at 76% with Don [1] and 93% in the assay on YT-NU [2]. The results for the inhibition at 100 µM in assay [3] and in assay [4] were 48% and 33%, respectively.
Turning to `NC(CSc1cc(CC(N)C(=O)O)cc(O)c1O)C(=O)O` (centres undefined), the figures for the inhibition at 1000 µM in the assay with Don [1] and with YT-NU [2] were 11% and 59%, respectively. Further, the T/C in the assay on Mus musculus [5] was 131%; in the assay with Mus musculus [6], 150%; in the assay with Mus musculus [7], 127%; in the assay on Mus musculus [8], 108%. Besides, the Weight change was 1.7 g in the assay on Mus musculus [6], 2.1 g in the assay on Mus musculus [7], 2.6 g with Mus musculus [8] and 1.7 g with Mus musculus [9].
With `NC(CSc1nc(CC(N)C(=O)O)c[nH]1)C(=O)O` (centres undefined), the inhibition at 1000 µM was found to be 0% with Don [1] and 7% in the assay with YT-NU [2].
With `NC(CSc1cc(O)c(O)cc1CC(N)C(=O)O)C(=O)O` (centres undefined), the results for the inhibition at 1000 µM in the assay with Don [1] and in the assay on YT-NU [2] were 41% and 61%, respectively.
For `Cc1cc(O)c(O)c(SCC(N)C(=O)O)c1` (centres undefined), the inhibition at 100 µM is 25% in the assay with Don [10] and 44% in the assay on YT-NU [15]. Besides, the inhibition at 1000 µM is 82% in the assay on Don [1] and 84% in the assay with YT-NU [2]. The T/C came to 143% with Mus musculus [11], 143% in the assay with Mus musculus [12], 100% in the assay on Mus musculus [13] and 126% in the assay on Mus musculus [14]. Also, the Weight change in the assay on Mus musculus [11] is on record as 1.6 g; in the assay with Mus musculus [12], 0.5 g; in the assay with Mus musculus [13] it was 0.7 g; with Mus musculus [14], -0.4 g.
On to `NC(CSc1ccc(SCC(N)C(=O)O)c(O)c1O)C(=O)O` (centres undefined), for which the results for the inhibition at 1000 µM in the assay with Don [1] and in the assay with YT-NU [2] were 30% and 40%, respectively.
Consider `NC(CSc1ccc(O)c(O)c1)C(=O)O` (centres undefined), for which the inhibition at 100 µM came out at 69% in the assay on Don [10] and 71% in the assay with YT-NU [15]. Further, the inhibition at 1000 µM in the assay on Don [1] was determined as 81%; with YT-NU [2], 76%. The T/C turned out to be 150% in the assay with Mus musculus [5]; 138% with Mus musculus [16]; 114% with Mus musculus [17]; 95% in the assay with Mus musculus [8]; 113% in the assay on Mus musculus [18]; 109% in the assay with Mus musculus [19]. Moreover, the Weight change is reported as -1 g in the assay with Mus musculus [5]; 0.5 g in the assay on Mus musculus [16]; -1.3 g in the assay on Mus musculus [17]; -1.5 g in the assay with Mus musculus [8]; 1.4 g in the assay on Mus musculus [18]; 1.8 g in the assay on Mus musculus [19].
Turning to `NC(CSc1c(CC(N)C(=O)O)ccc(O)c1O)C(=O)O` (centres undefined), the inhibition at 1000 µM with Don [1] is 0%; in the assay on YT-NU [2], 35%.
Take `NC(CSc1ccc(O)cc1)C(=O)O` (centres undefined): the inhibition at 1000 µM in the assay with Don [1] was found to be 5%; in the assay on YT-NU [2], 36%. This compound yielded a T/C in the assay on Mus musculus [20] of 100%. The Weight change in the assay on Mus musculus [20] is recorded as 3 g.
Take `NC(CSc1cc(CC(N)C(=O)O)c(SCC(N)C(=O)O)c(O)c1O)C(=O)O` (centres undefined): the inhibition at 1000 µM with Don [1] was found to be 44%; with YT-NU [2] it was 56%.
As to `NC(CSc1cc(CC(N)C(=O)O)ccc1O)C(=O)O` (centres undefined), the inhibition at 1000 µM came out at 5% in the assay on Don [1] and 7% with YT-NU [2].
For `NC(CSc1cccc(O)c1O)C(=O)O` (centres undefined), in that order: 32% and 20%.
With `Cl.Cl.NCCSc1cc(CCN)cc(O)c1O`, the inhibition at 1000 µM was determined as 83% in the assay on Don [1] and 65% in the assay with YT-NU [2]. Moreover, the T/C in the assay on Mus musculus [21] is reported as 88%; in the assay with Mus musculus [18], 100%. Further, the Weight change is listed as -2.1 g in the assay with Mus musculus [21] and 1.1 g in the assay on Mus musculus [18]. Also, the figures for the inhibition at 100 µM in assay [3] and in [4] were 48% and 73%, respectively.
With `NCCc1ccc(O)c(O)c1` [DOPAMINE], the inhibition at 1000 µM in the assay on Don [1] stood at 30%; in the assay on YT-NU [2], 40%.
On to `N[C@@H](Cc1ccc(O)c(O)c1)C(=O)O` [LEVODOPA], for which the results for the inhibition at 1000 µM in the assay on Don [1] and in the assay with YT-NU [2] were 6% and 24%, respectively.
